Reference: publication PMC3008344 (Molecular nutrition & food research, 2009)

Legend:
[1] = test system: human MDA-MB-231 breast cancer cells; settings: supplemented in the diet, MDA-MB-231 cells; cited from earlier work
[2] = test system: BALB/c 66cl-4-GFP mouse mammary cancer cells; settings: formulated in liposomes, oral gavage, BALB/c 66cl-4-GFP cells; cited from earlier work
[3] = test system: MDA-MB-231-GFP human breast cancer cells; experiment: Colony formation assay; assay type: cell-based; settings: for Effect on colony formation: MDA-MB-231-GFP cells, 10 days, 10–40 μM range tested; for IC50: Homo sapiens, 240 h, read-out: IC50 for inhibition of colony formation
Procedure, shortened: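 MDA-MB-231-GFP cells were seeded at 1000 per 100 mm plate in 2% FBS medium and grown 3 days to form small colonies. They were then treated 10 days with test compound at 10–40 μM (positive control 5–15 μM) or DMSO/ethanol (1:4) vehicle. Colonies were methanol-fixed, stained with 0.1% methylene blue and counted by image analysis. Survival (%) = colonies treated/control × 100. IC50 came from survival curves; mean ± SD, ≥2 experiments.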

[4] = test system: MDA-MB-231-GFP human breast cancer cells; experiment: Visible lung metastases counted at sacrifice; assay type: in vivo, Nu/Nu female BALB/c mice; settings: 500 mg/kg diet each, control 70%
[5] = test system: MDA-MB-231-GFP tumor tissue; experiment: Tumor immunohistochemistry: Ki-67 proliferation; assay type: in vivo, Nu/Nu female BALB/c mice; settings: tumor tissue from 5 mice/group, 500 mg/kg diet
Procedure, shortened: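 Female Nu/Nu BALB/c mice (6 weeks) received 2 × 10^6 MDA-MB-231-GFP cells s.c. (inguinal) in 50% matrigel. At ~25 mm3 they were randomised (10/group) to tocopherol-stripped AIN-76A diet with 33 IU all-rac-α-tocopherol acetate/kg, ± test form at 500 mg/kg, for 24 days. Formalin-fixed tumours were cut into 5 μm sections and stained for Ki-67. Positive cells were counted in 5 fields (400×) per tumour, 5 mice/group; Mann-Whitney test.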

PARP = experiment: Western blot of PARP cleavage; assay type: cell-based, human; settings: MDA-MB-231-GFP cells; for PARP cleavage: 5 days
Procedure, shortened: (§1)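 Whole-cell extracts came from the same 5-day-treated MDA-MB-231-GFP samples (2% FBS) used for annexin V analysis. Blots were incubated overnight at 4°C with primary antibody in 0.1% BSA/TBST against PARP (cleavage), Survivin, DR5 or GAPDH. After TBST washes they were probed with HRP-conjugated secondary antibody.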

[6] = test system: MDA-MB-231-GFP tumor tissue; experiment: Tumor immunohistochemistry: TUNEL apoptosis; assay type: in vivo, Nu/Nu female BALB/c mice; settings: tumor tissue from 5 mice/group, 500 mg/kg diet
Procedure, shortened: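 Xenografts came from female Nu/Nu BALB/c mice carrying s.c. MDA-MB-231-GFP tumours in matrigel. From ~25 mm3, mice were fed for 24 days a tocopherol-stripped AIN-76A basal diet (33 IU all-rac-α-tocopherol acetate/kg) with or without 500 mg/kg test vitamin E form. TUNEL (ApopTag) staining was done on deparaffinised 5 μm sections of formalin-fixed tumours. Brown nuclei were scored in 15 fields (400×) per tumour, 5 mice/group; Mann-Whitney test.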

Survivin = experiment: Western blot of Survivin protein expression; assay type: cell-based, human; settings: MDA-MB-231-GFP cells; for Survivin protein expression: 5 days
Procedure, shortened: as §1

DR5 = experiment: Western blot of DR5 protein expression; assay type: cell-based, human; settings: MDA-MB-231-GFP cells; for DR5 protein expression: 5 days
[7] = test system: MDA-MB-231-GFP human breast cancer cells; experiment: Annexin V-PE apoptosis assay; assay type: cell-based; settings: MDA-MB-231-GFP cells; for Induction of apoptosis (annexin V-PE positive cells): 5 day treatments

Compound | Tumor burden in xenograft model [1] | Tumor growth in syngeneic mouse model [2] | Effect on colony formation [3] | Incidence of visible lung metastases [4] | Decrease of Ki-67 positive cells in tumor in comparison to control group [5] | PARP cleavage (PARP) | Increase of TUNEL positive cells in tumor in comparison to control group [6] | Survivin protein expression (Survivin) | DR5 protein expression (DR5) | Induction of apoptosis (annexin V-PE positive cells) [7] | IC50 [3] | Block of α-TEA-induced apoptosis by αT ([7]; 10 μM αT plus 10 μM α-TEA, 5 days) | Block of γT-induced apoptosis by αT ([7]; 10 μM αT plus 40 μM γT, 5 days) | Effect of αT co-treatment on γT- and α-TEA-induced cleavage of PARP (PARP) | Effect of αT co-treatment on γT- and α-TEA-induced downregulation of Survivin (Survivin) | Effect of αT co-treatment on γT- and α-TEA-induced upregulation of DR5 (DR5)
Cc1c(C)c2c(c(C)c1O)CCC(C)(CCCC(C)CCCC(C)CCCC(C)C)O2 (racemic) [all-rac-αT, all-racemic-α-tocopherol] | reduced tumor burden | suppressed tumor growth | no inhibitory effect | 30% | 23% | did not cause cleavage of PARP | 2.1 fold | did not downregulate Survivin | induced an increase in DR5 protein expression |  |  |  |  |  |  | 
Cc1c(C)c2c(c(C)c1OCC(=O)O)CC[C@@](C)(CCC[C@H](C)CCC[C@H](C)CCCC(C)C)O2 [α-TEA, RRR-α-tocopherol ether-linked acetic acid analog] |  | suppressed tumor growth |  | 30% | 39% | PARP cleavage | 2.1 fold | downregulation of anti-apoptotic Survivin | upregulation of pro-apoptotic death receptor DR5 | induced dose-dependent apoptosis | 4.8 µM |  |  |  |  | 
Cc1c(C)c2c(c(C)c1O)CC[C@@](C)(CCC[C@H](C)CCC[C@H](C)CCCC(C)C)O2 [αT, RRR-α-tocopherol] |  |  | no inhibitory effect | 60% | but not αT or αT + γT groups | did not cause cleavage of PARP | but not in the αT or αT + γT groups | did not downregulate Survivin | induced an increase in DR5 protein expression |  |  | 70% | 60% | blocked | blocked | blocked
Cc1c(O)cc2c(c1C)O[C@](C)(CCC[C@H](C)CCC[C@H](C)CCCC(C)C)CC2 [γT, RRR-γ-tocopherol] |  | suppressed tumor growth |  | 30% | no significant difference | PARP cleavage | 1.9 fold | downregulation of anti-apoptotic Survivin | upregulation of pro-apoptotic death receptor DR5 | induced dose-dependent apoptosis | 11.8 µM |  |  |  |  | 
